Laboratory results taken from publication PMC6235538 (Science Advances, 2018).
Bridges are numbered along the chain shown (N, C = ends). Where no end group is shown, it is not given here.

Assays:
[1] = test system: FL-BCRs on transduced Raji lymphoma cells; experiment: Surface staining of BCR-transduced Raji cells by biotinylated peptides; type: binding, human; details: synthetic biotinylated peptides, flow cytometry
Procedure, shortened: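 Raji cells were lentivirally transduced with a lymphoma BCR scFv fused to a membrane-anchored human antibody Fc fragment, then FACS-sorted for BCR carriers. Cells were grown with 10% FBS, 10 mM Hepes, penicillin/streptomycin and 2 mM GlutaMAX. Surface staining used synthetic biotinylated peptides and an anti-IgG Fc antibody, read by flow cytometry. One Raji population served as the Fc-staining control.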

[2] = test system: cells from FL patient 4 biopsy; experiment: Flow cytometry staining of control biopsy cells; type: binding, human; details: control biopsy sample
Procedure, shortened: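 Flow cytometry on control B cells from a lymphoma biopsy, stained with a synthetic biotinylated cyclic peptide ligand. B cells were gated with a B220-specific antibody. Bound peptide was detected with FITC-labelled streptavidin.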

| Sequence | binding to BCRs on transduced Raji cells (in words) [1] | staining by the FL1 peptide (in words) [2] |
| --- | --- | --- |
| CTTDQARKC (disulfide 1-9 (inferred)) [FL3] | BCRs capable of binding to the peptides were present on these cells | – |
| CMPHWQNHC (disulfide 1-9 (inferred)) [FL2] | BCRs capable of binding to the peptides were present on these cells | – |
| CILDLPKFC (disulfide 1-9 (inferred)) [FL1] | BCRs capable of binding to the peptides were present on these cells | did not demonstrate any significant staining |
